Results: ChEMBL document CHEMBL1129377, “Synthesis, structure-activity relationships, and the effect of polyethylene glycol on inhibitors of phosphatidylinositol-specific phospholipase C from Bacillus cereus” (J Med Chem, 1996)

Tests used:
[1] = Inhibition of Phosphoinositide specific phospholipase C (PI-PLC) from Bacillus cereus on the internal face of the cell membrane.
Summary of the method: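 Single-phase aqueous assay: recombinant B. cereus PI-PLC, final 5 nM, with 0.25 mM NPIP in 100 mM HEPES, 1 mM EDTA, pH 7, 0.008% PEG-8000, 25 °C. Inhibitor kept at least tenfold below cmc and added before substrate and enzyme. Initial rates at 399 nm over 4 min. IC50 is the mean of two experiments. Ki came from varying NPIP 0.1-0.5 mM at two inhibitor levels, fitted to competitive inhibition.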

Bacillus cereus [2] = assay: Compound was tested for the inhibition of Phosphatidylinositol-Specific Phospholipase C (PI-PLC) in the presence of PEG-600 at concentration of 40.0 mM; parameters: scale not given: the % may be the effect or the level left
Summary of the method: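 Recombinant B. cereus PI-PLC (E. coli periplasmic prep), final 5 nM, with 0.25 mM NPIP (D-enantiomer) in 90% crystallization precipitant solution (33% PEG-600, 0.16 M trisodium citrate-HCl pH 7.35, 46 mM HEPES pH 7), 25 °C. Inhibitor preincubated a few minutes before substrate and enzyme. p-Nitrophenolate followed at 399 nm for 4 min; activity normalized to uninhibited control.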

Bacillus cereus [3] = assay: Compound was tested for the inhibition of Phosphoinositide specific phospholipase C (PI-PLC) in the presence of buffer at concentration of 40.0 mM; parameters: scale not given: the % may be the effect or the level left
Summary of the method: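 Recombinant B. cereus PI-PLC, final 5 nM, with 0.25 mM NPIP (D-enantiomer) in 100 mM HEPES, 1 mM EDTA, pH 7, no PEG-600, 25 °C. Inhibitor added a few minutes before substrate and enzyme. Activity normalized to uninhibited control; mean of at least two separate experiments.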

SMILES	IC50 [1] [µM]	also measured
O[C@H]1[C@H](O)[C@@H](O)[C@H](O)[C@@H](O)[C@@H]1O [SCYLLITOL]	410000	
CCCCCCOCC(COP(=O)(O)OC)OCCCCCC (stereo not drawn)	53	
O=P1(O)OC2C(O)C(O)C(O)C(O)C2O1 (stereo not drawn)	135000	
CCCCCCOCC(CCP(=O)(O)O)OCCCCCC (stereo not drawn)	60	
CCCCCCOCC(CCP(=O)(O)OC1C(O)C(O)C(O)C(O)C1O)OCCCCCC (stereo not drawn)	18	Activity (Bacillus cereus [2]; 0.25 mM, in the assay text read “0.25 mM” for “40.0 mM”): 100%; Activity (Bacillus cereus [3]): 25%
O=C1C(O)C(O)C(O)C(O)C1O (racemic)	3	
O=C1C(O)C(O)C(O)C(O)C1O (stereo in doubt)	133	
O[C@H]1[C@@H](O)[C@@H](O)[C@@H](O)[C@@H](O)[C@@H]1O	2000	
CCCCCCOCC(CC(F)(F)P(=O)(O)O)OCCCCCC (stereo not drawn)	45	
CCCCCCOCC(CCP(=O)(O)OC)OCCCCCC (stereo not drawn)	23	
O[C@@H]1[C@H](O)[C@@H](O)[C@@H](O)[C@@]2(CO2)[C@@H]1O	> 50000	
CCCCCCOCC(COP(=O)(O)O)OCCCCCC (stereo not drawn)	55	
O=P(O)(O)OC1C(O)C(O)C(O)C(O)C1O (stereo in doubt; form 1) [listing 1 of 2 here]		Activity (Bacillus cereus [2]; 16.0 mM, in the assay text read “16.0 mM” for “40.0 mM”): 56%; Activity (Bacillus cereus [3]): 69%
CCCCCC(=O)OCC(COP(=O)(O)OC)OC(=O)CCCCC (stereo not drawn)	118	
CCCCCCCCOCC(COP(=O)(O)OC)OCCCCCCCC (stereo not drawn)	12	Activity (Bacillus cereus [2]; 0.17 mM, in the assay text read “0.17 mM” for “40.0 mM”): 102%; Activity (Bacillus cereus [3]): 14%
CCCCCC(=O)OCC(COP(=O)(O)O)OC(=O)CCCCC (stereo not drawn)	187	
CCCCCOCC(COP(=O)(O)OC)OCCCCC (stereo not drawn)	235	
O=P(O)(O)OC1C(O)C(O)C(O)C(O)C1O (stereo in doubt; form 2)	56	
CCCCCCOCC(CC(F)(F)P(=O)(O)OC1C(O)C(O)C(O)C(O)C1O)OCCCCCC (stereo not drawn)	34	
O=P(O)(O)OC1C(O)C(O)C(O)C(O)C1O (stereo in doubt; form 1) [listing 2 of 2 here]	43	
O[C@H]1[C@H](O)[C@@H](O)[C@H](O)[C@@H](O)[C@H]1O [INOSITOL]	10000	Activity (Bacillus cereus [2]; 40.0 mM): 22%; Activity (Bacillus cereus [3]): 18%
